# High-throughput results: PubChem BioAssay, The Scripps Research Institute Molecular Screening Center
# rCAG RNA binder: binders of r(CAG) RNA repeats, primary screen, biochemical, fluorescence; AID 651821, 2012; 1.3% of 370,000 active; inhibition, % at 3 µM; r(CAG) RNA repeat, TO-PRO-1 dye displacement fluorescence;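 active = inhibition above the plate cutoff, the mean of all test compounds on that plate plus 3 SD, cut at about 35% in these data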;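 note: higher means more dye released from RNA so lower well fluorescence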
# HTRA1 inh: HTRA1 serine protease inhibitors, primary screen, biochemical, fluorescence polarization, HTS | recombinant HTRA1, FP-rhodamine activity-based probe | inhibition, % at 5.96 µM | 0.5% of 340,000 active | AID 504803, 2011; in the data active = inhibition above about 36%
# SIAE inh: human SIAE inhibitors, primary screen, biochemical, fluorescence polarization, FP-Rh probe, 1536-well HTS; Sialate O-acetylesterase (Homo sapiens), Q9HAT2; SIAE FP-Rh probe binding; inhibition, % at 9.66 µM; 0.69% of 370,000 active; AID 1053197, 2014;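 active = inhibition above a cutoff: mean of compounds within the control limits plus 3 SD of those, cut at about 17% in these data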
# PRMT1 FP inh: PRMT1 methyltransferase inhibitors, primary screen, biochemical, fluorescence polarization; Protein arginine N-methyltransferase 1 (Homo sapiens), Q99873; recombinant PRMT1, activity-based probe fluorescence polarization; inhibition, % at 2.79 µM; 1.3% of 370,000 active;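 active = inhibition above about 21% made by adding two undisclosed values, limit read from the data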
# ABHD4 inh: ABHD4 inhibitors, primary screen, biochemical, fluorescence polarization, mouse; purified mABHD4, FP-Rh probe fluorescence polarization; inhibition, % at 8.92 µM; 0.54% of 370,000 active; AID 720543, 2013;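 active = inhibition exceeding the mean over every tested compound plus 3 SD, cut at about 30% in these data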
# Target sequence (Q8VD66 whole entry, looked up): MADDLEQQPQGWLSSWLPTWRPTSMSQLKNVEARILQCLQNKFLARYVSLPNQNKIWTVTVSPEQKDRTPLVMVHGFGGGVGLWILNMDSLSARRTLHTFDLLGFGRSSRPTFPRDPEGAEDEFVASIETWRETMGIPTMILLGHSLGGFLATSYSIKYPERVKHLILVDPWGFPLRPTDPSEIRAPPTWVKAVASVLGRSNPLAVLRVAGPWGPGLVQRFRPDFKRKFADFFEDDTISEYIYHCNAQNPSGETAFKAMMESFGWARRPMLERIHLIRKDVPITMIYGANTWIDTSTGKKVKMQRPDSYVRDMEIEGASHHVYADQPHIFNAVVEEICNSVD
#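 system = mouse ABHD4 enzyme, wild type | medium = HEPES pH 7.0, NaCl, Pluronic buffer | also added = FP-Rh probe | incubation = Enzyme–compound pre-incubation 45 min, then probe 60 min, both 25 °C | technique = fluorescence polarization, excitation 525 nm, emission 598 nm, BODIPY TMR filters | controls = S159A mutant high control, sample median low control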
# mABHD4 conf: ABHD4 inhibitors, retest, confirmation, biochemical, fluorescence polarization, mouse; shares compounds with ABHD4 inh; purified mABHD4, FP-Rh probe fluorescence polarization; inhibition, % at 8.92 µM; 55% of 1,800 active;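 active = mean inhibition across replicates above the hit cutoff set in the primary screen, cut at about 30% in these data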
# Hits are given with their value; 0 = inactive; - = no result given. Shown are actives, neighbours in structure and some others; about 3.3% of the full set was active somewhere.
SMILES,rCAG RNA binder,HTRA1 inh,SIAE inh,PRMT1 FP inh,ABHD4 inh,mABHD4 conf
CCc1nc(SCC(=O)Nc2ccccc2OC)c2c(C)c(C)sc2n1,0,0,0,0,0,-
CCN(CC)C(=O)c1sc2nc(Cc3ccccc3)[nH]c(=O)c2c1C,0,0,0,0,37,40
COCC(C)N1CC(O)=C(c2nc(-c3ccc(Cl)cc3)cs2)C1=N (stereo not drawn),0,0,0,0,32,0
Nc1c(-c2ccc(C(F)(F)F)cc2)nc2ncccn12,0,-,0,0,38,0
NC(=O)CSc1oc(-c2ccco2)nc1S(=O)(=O)c1ccc(Cl)cc1,-,0,-,-,-,-
CCOC(=O)c1c(C)oc2c1c(CN1CCN(C(=O)OCC)CC1)c(O)c1ccccc12,0,0,0,0,31,39
COc1cc(/C=C/C(=O)Nc2ccc(OC)c(S(=O)(=O)N3CCOCC3)c2)ccc1OC(F)F,0,0,0,0,0,-
COc1ccc(C(=O)N2CCN=C2SC)cc1OC,0,0,0,0,0,-
COC(=O)C(=O)C1CCc2c(Cl)cc(OC)c(OC)c2C1=O (stereo not drawn),0,0,0,0,52,0
O=C(CCc1ccc(O)c(O)c1)N/N=C/c1cc2c(cc1[N+](=O)[O-])OCO2,0,0,0,0,31,38
CCCCCCCCN1C(=O)[C@@H](CC(=O)NCc2ccc(OC)c(OC)c2)C[C@@]2(C(=O)OC)C1=C[C@H](C1CCCC1)O[C@@H]2C,0,-,0,0,0,-
O=C(Nc1ccccc1Cl)NN1CCCCCC1,0,0,0,0,48,52
COC(=O)[C@]12C[C@H](CC(=O)N3CCCC3)C(=O)N(Cc3ccccc3)C1=C[C@H](C(C)(C)C)O[C@@H]2C,0,-,0,0,0,-
Cc1cccc(-n2nc3c(c2NC(=O)c2ccco2)CS(=O)C3)c1C (stereo not drawn),0,0,0,0,0,-
NS(=O)(=O)c1ccc(NC(=O)/C=C/c2ccco2)cc1,0,0,0,0,0,-
C[C@H](O)[C@@H]1CN2CCc3c([nH]c4c(-c5ccccc5)cccc34)[C@@H]2C[C@@H]1N(C)CC1CCCCC1,0,-,0,0,0,-
COc1cccc(C(=O)CC(=O)C(=O)Nc2cc(OC)ccc2OC)c1,0,0,0,0,32,0
COCc1cn(-c2cccc(-c3noc4c3C(=O)N(CC(=O)N3CCOCC3)CC4)c2)nn1,0,-,0,0,32,0
CCn1c(COc2ccc(C)cc2)nnc1SCC(=O)Nc1ccc(C(=O)OC)cc1,0,-,0,0,0,-
Cc1oc2ccc(OC(=O)N3CCOCC3)cc2c1C(=O)OC(C)C,0,0,0,0,59,54
CCN(CC)c1ccc(/C=N/Nc2nc3ccccc3[nH]2)c(O)c1,0,0,28,0,31,80
Fc1c(-c2ccc3ncnc(NCc4cccs4)c3c2)ccc2c1OCO2,-,-,0,0,0,-
CC1=C(C#N)C(=O)OC(C)(C)C1,0,0,0,0,30,0
C(=N\Nc1nc2ccccc2[nH]1)/c1ccccn1,0,0,0,0,34,32
CCOC(=O)c1c(C)n(-c2ccc(C)cc2)c2c(C(C(C)=O)C(=O)O)c(Br)c(O)c(O)c12 (stereo not drawn),0,0,0,0,41,31
SMILES,rCAG RNA binder,HTRA1 inh,SIAE inh,PRMT1 FP inh,ABHD4 inh,mABHD4 conf
CC(Sc1ccc(Cl)cc1)C(=O)NNC(=O)c1csc(N2CCOCC2)n1 (stereo not drawn),0,0,0,0,0,-
CCOc1cc(CNc2ccc(N(C)C)cc2)cc(Br)c1OCC(=O)NC(C)(C)C,0,0,0,0,0,-
CCC(C)(C)c1ccc(OCCCC[n+]2ccc(C)cc2)c(C(C)(C)CC)c1,0,-,0,0,33,50
O=C(Nc1ncccc1O)c1c(O)c2ccccc2[nH]c1=O,0,0,0,0,39,0
COc1ccc(/C=N/Nc2cc(C)nc3ccc(OC)cc23)c(OC)c1,0,0,0,0,31,51
OC(c1ccccc1)(c1ccccc1)C1CCN(CCCOc2ccc(-c3ccncc3)cc2)CC1,0,-,0,0,0,-
CC(C)=CC(=O)N1CCC(Oc2cccc(C(=O)NCc3ccccn3)c2)CC1,0,0,0,0,0,-
